# Measurements taken from ChEMBL document CHEMBL1828552, “Synthesis and studies of novel 2-(4-cyano-3-trifluoromethylphenyl amino)-4-(quinoline-4-yloxy)-6-(piperazinyl/piperidinyl)-s-triazines as potential antimicrobial, antimycobacterial and anticancer agents” (2011).
# System: Proteus vulgaris
# Experiment: Antibacterial activity against 10^5 CFU/mL Proteus vulgaris MTCC 1771 after 24 hrs by agar streak dilution method
# Assay type: functional
# Settings: MTCC 1771, 24 h
# Summary of the method: (§1)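 Agar streak dilution. Stock 100 µg/mL in DMSO; graded amounts were mixed into molten nutrient agar and poured at 4–5 mm depth. Plates carried serial dilutions over […]. About 10⁵ CFU/mL of each bacterium was applied, and plates were incubated at 37 ± 1 °C for 24 h. MIC was read from the dilution series.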
row,SMILES,MIC [µg/mL]
1,N#Cc1ccc(Nc2nc(Oc3ccnc4ccccc34)nc(N3CCN(c4ccccc4)CC3)n2)cc1C(F)(F)F,100

# System: Candida albicans
# Experiment: Antifungal activity against 10^5 CFU/mL Candida albicans MTCC 183 after 48 hrs by disc diffusion technique
# Assay type: functional
# Settings: not given
row,SMILES,inhibition zone (IZ) [mm]
1,N#Cc1ccc(Nc2nc(Oc3ccnc4ccccc34)nc(N3CCN(c4ccccc4)CC3)n2)cc1C(F)(F)F,<10

# System: Escherichia coli
# Experiment: Antibacterial activity against 10^5 CFU/mL Escherichia coli MTCC 739 after 24 hrs by agar streak dilution method
# Assay type: functional
# Settings: MTCC 739, 24 h
# Summary of the method: as §1
row,SMILES,MIC [µg/mL]
1,N#Cc1ccc(Nc2nc(Oc3ccnc4ccccc34)nc(N3CCN(c4ccccc4)CC3)n2)cc1C(F)(F)F,100

# System: Pseudomonas aeruginosa
# Experiment: Antibacterial activity against 10^5 CFU/mL Pseudomonas aeruginosa MTCC 741 after 24 hrs by agar streak dilution method
# Assay type: functional
# Settings: MTCC 741, 24 h
# Summary of the method: as §1
row,SMILES,MIC [µg/mL]
1,N#Cc1ccc(Nc2nc(Oc3ccnc4ccccc34)nc(N3CCN(c4ccccc4)CC3)n2)cc1C(F)(F)F,100

# System: Bacillus cereus
# Experiment: Antibacterial activity against 10^5 CFU/mL Bacillus cereus MTCC 619 after 24 hrs by disc diffusion technique
# Assay type: functional
# Settings: not given
# Summary of the method: (§2)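 Disc diffusion on Mueller–Hinton agar poured 5 mm deep. The surface was swabbed with a 10⁵ CFU/mL […] suspension. Filter-paper discs 6.25 mm in diameter were soaked in compound in DMSO and placed on the agar. Plates were incubated 24 h at 37 ± 1 °C, and the inhibition zone was measured in mm. A DMSO disc served as blank.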
row,SMILES,inhibition zone (IZ) [mm]
1,N#Cc1ccc(Nc2nc(Oc3ccnc4ccccc34)nc(N3CCN(c4ccccc4)CC3)n2)cc1C(F)(F)F,<10

# System: Bacillus cereus
# Experiment: Antibacterial activity against 10^5 CFU/mL Bacillus cereus MTCC 619 after 24 hrs by agar streak dilution method
# Assay type: functional
# Settings: MTCC 619, 24 h
# Summary of the method: as §1
row,SMILES,MIC [µg/mL]
1,N#Cc1ccc(Nc2nc(Oc3ccnc4ccccc34)nc(N3CCN(c4ccccc4)CC3)n2)cc1C(F)(F)F,100

# System: Aspergillus fumigatus
# Experiment: Antifungal activity against 10^5 CFU/mL Aspergillus fumigatus MTCC 343 after 48 hrs by agar streak dilution method
# Assay type: functional
# Settings: MTCC 343, 48 h
# Summary of the method: (§3)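 Agar streak dilution for fungi. Stock 100 µg/mL in DMSO; graded amounts were mixed into molten Sabouraud dextrose agar and poured at 4–5 mm depth. Serial dilutions ran over […]. About 10⁵ CFU/mL inoculum was applied, with incubation at 37 ± 1 °C for 48 h. MIC was read from the dilution series.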
row,SMILES,MIC [µg/mL]
1,N#Cc1ccc(Nc2nc(Oc3ccnc4ccccc34)nc(N3CCN(c4ccccc4)CC3)n2)cc1C(F)(F)F,100

# System: Shigella flexneri
# Experiment: Antibacterial activity against 10^5 CFU/mL Shigella flexneri MTCC 1457 after 24 hrs by disc diffusion technique
# Assay type: functional
# Settings: not given
# Summary of the method: as §2
row,SMILES,inhibition zone (IZ) [mm]
1,N#Cc1ccc(Nc2nc(Oc3ccnc4ccccc34)nc(N3CCN(c4ccccc4)CC3)n2)cc1C(F)(F)F,<10

# System: Aspergillus fumigatus
# Experiment: Antifungal activity against 10^5 CFU/mL Aspergillus fumigatus MTCC 343 after 48 hrs by disc diffusion technique
# Assay type: functional
# Settings: not given
row,SMILES,inhibition zone (IZ) [mm]
1,N#Cc1ccc(Nc2nc(Oc3ccnc4ccccc34)nc(N3CCN(c4ccccc4)CC3)n2)cc1C(F)(F)F,<10

# System: Klebsiella pneumoniae
# Experiment: Antibacterial activity against 10^5 CFU/mL Klebsiella pneumoniae MTCC 109 after 24 hrs by agar streak dilution method
# Assay type: functional
# Settings: MTCC 109, 24 h
# Summary of the method: as §1
row,SMILES,MIC [µg/mL]
1,N#Cc1ccc(Nc2nc(Oc3ccnc4ccccc34)nc(N3CCN(c4ccccc4)CC3)n2)cc1C(F)(F)F,100

# System: Pseudomonas aeruginosa
# Experiment: Antibacterial activity against 10^5 CFU/mL Pseudomonas aeruginosa MTCC 741 after 24 hrs by disc diffusion technique
# Assay type: functional
# Settings: not given
# Summary of the method: as §2
row,SMILES,inhibition zone (IZ) [mm]
1,N#Cc1ccc(Nc2nc(Oc3ccnc4ccccc34)nc(N3CCN(c4ccccc4)CC3)n2)cc1C(F)(F)F,<10

# System: DU-145
# Experiment: Cytotoxicity against […] human DU145 cells after 48 hrs by SRB assay
# Assay type: functional
# Settings: DU-145, 48 h
# Summary of the method: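 SRB assay in DU-145 cells grown in RPMI 1640 with 10% FBS and 2 mM L-glutamine. Cells were plated and held 24 h before addition of four 10-fold concentrations. After 48 h, cells were TCA-fixed, stained with 0.4% SRB and read at 540 nm. GI50, TGI and LC50 were derived against time-zero and control wells; each value is the mean of three experiments.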
SMILES,GI50 [µM],LC50 (concentration giving 50% net cell kill relative to time zero) [µM],TGI [µM]
N#Cc1ccc(Nc2nc(Oc3ccnc4ccccc34)nc(N3CCN(c4ccccc4)CC3)n2)cc1C(F)(F)F,> 100,> 100,> 100

# System: Staphylococcus aureus
# Experiment: Antibacterial activity against 10^5 CFU/mL Staphylococcus aureus MTCC 96 after 24 hrs by disc diffusion technique
# Assay type: functional
# Settings: not given
# Summary of the method: as §2
row,SMILES,inhibition zone (IZ) [mm]
1,N#Cc1ccc(Nc2nc(Oc3ccnc4ccccc34)nc(N3CCN(c4ccccc4)CC3)n2)cc1C(F)(F)F,14

# System: Salmonella typhi
# Experiment: Antibacterial activity against 10^5 CFU/mL Salmonella typhi MTCC 733 after 24 hrs by agar streak dilution method
# Assay type: functional, Salmonella enterica subsp. enterica serovar Typhi
# Settings: Salmonella enterica, MTCC 733, 24 h
row,SMILES,MIC [µg/mL]
1,N#Cc1ccc(Nc2nc(Oc3ccnc4ccccc34)nc(N3CCN(c4ccccc4)CC3)n2)cc1C(F)(F)F,100

# System: Aspergillus clavatus
# Experiment: Antifungal activity against 10^5 CFU/mL Aspergillus clavatus MTCC 1323 after 48 hrs by agar streak dilution method
# Assay type: functional
# Settings: MTCC 1323, 48 h
# Summary of the method: as §3
row,SMILES,MIC [µg/mL]
1,N#Cc1ccc(Nc2nc(Oc3ccnc4ccccc34)nc(N3CCN(c4ccccc4)CC3)n2)cc1C(F)(F)F,100

# System: Aspergillus niger
# Experiment: Antifungal activity against 10^5 CFU/mL Aspergillus niger MTCC 282 after 48 hrs by agar streak dilution method
# Assay type: functional
# Settings: MTCC 282, 48 h
# Summary of the method: as §3
row,SMILES,MIC [µg/mL]
1,N#Cc1ccc(Nc2nc(Oc3ccnc4ccccc34)nc(N3CCN(c4ccccc4)CC3)n2)cc1C(F)(F)F,100

# System: Aspergillus clavatus
# Experiment: Antifungal activity against 10^5 CFU/mL Aspergillus clavatus MTCC 1323 after 48 hrs by disc diffusion technique
# Assay type: functional
# Settings: not given
row,SMILES,inhibition zone (IZ) [mm]
1,N#Cc1ccc(Nc2nc(Oc3ccnc4ccccc34)nc(N3CCN(c4ccccc4)CC3)n2)cc1C(F)(F)F,<10

# System: Salmonella typhi
# Experiment: Antibacterial activity against 10^5 CFU/mL Salmonella typhi MTCC 733 after 24 hrs by disc diffusion technique
# Assay type: functional, Salmonella enterica subsp. enterica serovar Typhi
# Settings: not given
# Summary of the method: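 Disc diffusion. Mueller-Hinton agar autoclaved 120 °C 30 min, poured 5 mm deep. Surface swabbed with 10⁵ CFU/mL suspension […]. 6.25 mm filter-paper discs soaked in compound in DMSO; DMSO-only disc as blank. Incubated 37 ± 1 °C, 24 h for bacteria or 48 h for fungi. Ciprofloxacin and ketoconazole discs as reference drugs. Inhibition zone measured in mm.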
row,SMILES,inhibition zone (IZ) [mm]
1,N#Cc1ccc(Nc2nc(Oc3ccnc4ccccc34)nc(N3CCN(c4ccccc4)CC3)n2)cc1C(F)(F)F,13

# System: Klebsiella pneumoniae
# Experiment: Antibacterial activity against 10^5 CFU/mL Klebsiella pneumoniae MTCC 109 after 24 hrs by disc diffusion technique
# Assay type: functional
# Settings: not given
# Summary of the method: as §2
row,SMILES,inhibition zone (IZ) [mm]
1,N#Cc1ccc(Nc2nc(Oc3ccnc4ccccc34)nc(N3CCN(c4ccccc4)CC3)n2)cc1C(F)(F)F,<10

# System: Aspergillus niger
# Experiment: Antifungal activity against 10^5 CFU/mL Aspergillus niger MTCC 282 after 48 hrs by disc diffusion technique
# Assay type: functional
# Settings: not given
row,SMILES,inhibition zone (IZ) [mm]
1,N#Cc1ccc(Nc2nc(Oc3ccnc4ccccc34)nc(N3CCN(c4ccccc4)CC3)n2)cc1C(F)(F)F,<10

# System: Candida albicans
# Experiment: Antifungal activity against 10^5 CFU/mL Candida albicans MTCC 183 after 48 hrs by agar streak dilution method
# Assay type: functional
# Settings: MTCC 183, 48 h
# Summary of the method: as §3
row,SMILES,MIC [µg/mL]
1,N#Cc1ccc(Nc2nc(Oc3ccnc4ccccc34)nc(N3CCN(c4ccccc4)CC3)n2)cc1C(F)(F)F,100

# System: Shigella flexneri
# Experiment: Antibacterial activity against 10^5 CFU/mL Shigella flexneri MTCC 1457 after 24 hrs by agar streak dilution method
# Assay type: functional
# Settings: MTCC 1457, 24 h
# Summary of the method: as §1
row,SMILES,MIC [µg/mL]
1,N#Cc1ccc(Nc2nc(Oc3ccnc4ccccc34)nc(N3CCN(c4ccccc4)CC3)n2)cc1C(F)(F)F,100

# System: Escherichia coli
# Experiment: Antibacterial activity against 10^5 CFU/mL Escherichia coli MTCC 739 after 24 hrs by disc diffusion technique
# Assay type: functional
# Settings: not given
# Summary of the method: as §2
row,SMILES,inhibition zone (IZ) [mm]
1,N#Cc1ccc(Nc2nc(Oc3ccnc4ccccc34)nc(N3CCN(c4ccccc4)CC3)n2)cc1C(F)(F)F,<10

# System: Staphylococcus aureus
# Experiment: Antibacterial activity against 10^5 CFU/mL Staphylococcus aureus MTCC 96 after 24 hrs by agar streak dilution method
# Assay type: functional
# Settings: MTCC 96, 24 h
# Summary of the method: as §1
row,SMILES,MIC [µg/mL]
1,N#Cc1ccc(Nc2nc(Oc3ccnc4ccccc34)nc(N3CCN(c4ccccc4)CC3)n2)cc1C(F)(F)F,100

# System: Proteus vulgaris
# Experiment: Antibacterial activity against 10^5 CFU/mL Proteus vulgaris MTCC 1771 after 24 hrs by disc diffusion technique
# Assay type: functional
# Settings: not given
# Summary of the method: as §2
row,SMILES,inhibition zone (IZ) [mm]
1,N#Cc1ccc(Nc2nc(Oc3ccnc4ccccc34)nc(N3CCN(c4ccccc4)CC3)n2)cc1C(F)(F)F,14
